# Key:
# Assay type in all cases: in vivo
# [1] = Organ dye content 24 hours after IV injection; details: mice
# Method in brief: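 ND4 Swiss Webster mice (25–30 g, n=3 per group) were anaesthetised with IP pentobarbital (40 mg/kg). They received 0.24 mg/kg dye (conjugate dosed by dye content) via the tail vein. At 24 h, organs were dissected, minced, homogenised and extracted in DMSO for 4 h, then centrifuged at 9,000 rpm for 15 min. Supernatant fluorescence was read against a DMSO calibration curve (785 nm excitation) and normalised to organ mass.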
# [2] = Plasma dye concentration after IV injection; details: mice, 24 hours after IV injection
# [3] = Two-compartment pharmacokinetic analysis of plasma data; details: ND4 Swiss Webster, mouse, iv, 0.24 mg/kg, distribution half-life, mice, IV 0.24 mg/kg dye, two-compartment model
compound,measurement,setting,value
"CC1(C)C(/C=C/C=C/C=C/C=C2\N(CCCCS(=O)(=O)O)c3ccc4ccccc4c3C2(C)C)=[N+](CCCCS(=O)(=O)[O-])c2ccc3ccccc3c21 [ICG, indocyanine green]","organ dye content, kidneys",[1],at background level
same,"organ dye content, lungs",[1],at background level
same,overall recovered percentage of injected dose (plasma plus organs),[2],2.6%
same,recovered percentage of injected dose in plasma,[2],0.8%
same,half-life,[3],~3.06 min
